Measurements taken from ChEMBL document CHEMBL1156229, “Pharmacophore development and application toward the identification of novel, small-molecule autotaxin inhibitors” (J Med Chem, 2010).
Activity calls are given as the source filed them. No cut-off for these calls is given here.

Experiments:
Autotaxin [1] = target: T1, Autotaxin (Homo sapiens, UniProt Q13822); assay: Inhibition of autotaxin at 10 uM
Summary of the method: (§1)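 Single-dose screen: inhibitor 10 μM final, purified recombinant human ATX 8.3 nM, FS-3 1 μM, fatty acid free BSA 30 μM in Tris pH 8 buffer (1 mM MgCl2, 1 mM CaCl2, 3 mM KCl, 140 mM NaCl), 37 °C. Fluorescence (ex 485/em 538) read every 2 min; percent activity vs vehicle after no-ATX subtraction at 1 h; mean ± SD of three wells.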

Autotaxin [2] = target: T1, Autotaxin; assay: Inhibition of human recombinant C-terminal FLAG-tagged autotaxin expressed in baculovirus-infected Sf9 cells assessed as FS-3 hydrolysis at 10 uM relative to control; summary of the method: as §1
Autotaxin [3] = target: T1, Autotaxin; assay: Inhibition of human recombinant C-terminal FLAG-tagged autotaxin expressed in baculovirus-infected Sf9 cells assessed as FS-3 hydrolysis at 0.3 uM; values are per cent of control
Autotaxin [4] = target: T1, Autotaxin; assay: Inhibition of human recombinant C-terminal FLAG-tagged autotaxin expressed in baculovirus-infected Sf9 cells assessed as FS-3 hydrolysis at 0.1 uM; values are per cent of control
Autotaxin [5] = target: T1, Autotaxin; assay: Inhibition of human recombinant C-terminal FLAG-tagged autotaxin expressed in baculovirus-infected Sf9 cells assessed as FS-3 hydrolysis at 30 uM; values are per cent of control
[6] = target: T2, Ectonucleotide pyrophosphatase/phosphodiesterase family member 7 (Homo sapiens) (UniProt Q6UWV6); assay: Inhibition of human recombinant C-terminal FLAG-tagged NPP7 expressed in baculovirus-infected Sf9 cells assessed as pNPPC hydrolysis at 10 uM relative to control
T2 sequence (whole entry): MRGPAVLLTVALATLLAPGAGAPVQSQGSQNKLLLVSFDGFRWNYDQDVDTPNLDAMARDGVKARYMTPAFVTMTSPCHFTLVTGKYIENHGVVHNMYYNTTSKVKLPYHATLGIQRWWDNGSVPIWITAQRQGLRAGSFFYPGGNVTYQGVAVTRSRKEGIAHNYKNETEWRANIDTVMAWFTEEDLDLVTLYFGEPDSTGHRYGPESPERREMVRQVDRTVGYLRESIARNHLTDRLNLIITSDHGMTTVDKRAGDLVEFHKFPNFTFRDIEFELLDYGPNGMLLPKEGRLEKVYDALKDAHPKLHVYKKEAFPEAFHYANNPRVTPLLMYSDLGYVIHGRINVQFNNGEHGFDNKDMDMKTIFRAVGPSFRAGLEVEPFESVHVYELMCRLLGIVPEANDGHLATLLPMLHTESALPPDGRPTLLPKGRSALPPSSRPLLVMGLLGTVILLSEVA
Summary of the method: (§2)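 Purified Sf9-expressed FLAG-tagged enzyme 8.3 nM with inhibitor 10 μM final. NPP6: pNPPC 10 μM in 100 mM Tris-HCl, 500 mM NaCl, 0.05% Triton X-100, pH 9. NPP7: pNPPC 500 μM in 50 mM Tris HCl, 150 mM NaCl, 10 mM sodium taurocholate, pH 8. 37 °C, A405 every 2 min; percent activity vs vehicle at 1 h after no-enzyme subtraction; three wells.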

Autotaxin [7] = target: T1, Autotaxin; assay: Inhibition of human recombinant C-terminal FLAG-tagged autotaxin expressed in baculovirus-infected Sf9 cells assessed as FS-3 hydrolysis at 3 uM; values are per cent of control
Autotaxin [8] = target: T1, Autotaxin; assay: Inhibition of human recombinant C-terminal FLAG-tagged autotaxin expressed in baculovirus-infected Sf9 cells assessed as FS-3 hydrolysis at 0.01 uM; values are per cent of control
Autotaxin [9] = target: T1, Autotaxin; assay: Inhibition of human recombinant C-terminal FLAG-tagged autotaxin expressed in baculovirus-infected Sf9 cells assessed as FS-3 hydrolysis at 1 uM; values are per cent of control
Autotaxin [10] = target: T1, Autotaxin; assay: Inhibition of human recombinant C-terminal FLAG-tagged autotaxin expressed in baculovirus-infected Sf9 cells assessed as FS-3 hydrolysis at 0.03 uM; values are per cent of control
[11] = target: T3, Glycerophosphocholine cholinephosphodiesterase ENPP6 (Homo sapiens) (UniProt Q6UWR7); assay: Inhibition of human recombinant C-terminal FLAG-tagged NPP6 expressed in baculovirus-infected Sf9 cells assessed as pNPPC hydrolysis at 10 uM relative to control; summary of the method: as §2
T3 sequence (whole entry): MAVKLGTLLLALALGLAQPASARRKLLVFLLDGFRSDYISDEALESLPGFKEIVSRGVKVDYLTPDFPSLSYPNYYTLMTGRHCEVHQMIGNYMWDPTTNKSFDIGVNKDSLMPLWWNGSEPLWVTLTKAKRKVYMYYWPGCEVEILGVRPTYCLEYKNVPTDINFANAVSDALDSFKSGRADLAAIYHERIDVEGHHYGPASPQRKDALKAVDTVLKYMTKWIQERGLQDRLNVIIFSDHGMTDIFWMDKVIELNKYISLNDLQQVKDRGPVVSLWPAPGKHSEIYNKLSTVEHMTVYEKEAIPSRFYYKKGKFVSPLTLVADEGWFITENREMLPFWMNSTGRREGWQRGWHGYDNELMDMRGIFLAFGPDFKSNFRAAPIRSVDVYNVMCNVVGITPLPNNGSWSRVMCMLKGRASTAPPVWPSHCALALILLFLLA

Autotaxin [12] = target: T1, Autotaxin; assay: Inhibition of human recombinant C-terminal FLAG-tagged autotaxin expressed in baculovirus-infected Sf9 cells assessed as FS-3 hydrolysis at 0.003 uM; values are per cent of control
Autotaxin [13] = target: T1, Autotaxin; assay: Inhibition of human recombinant C-terminal FLAG-tagged autotaxin expressed in baculovirus-infected Sf9 cells assessed as FS-3 hydrolysis at 10 uM; values are per cent of control
Autotaxin [14] = target: T1, Autotaxin; assay: Inhibition of human recombinant C-terminal FLAG-tagged autotaxin expressed in baculovirus-infected Sf9 cells assessed as FS-3 hydrolysis
Summary of the method: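 Dose response: final inhibitor 30, 10, 3, 1, 0.3, 0.1, 0.03 μM, plus 0.01 and 0.003 μM for some compounds; purified human ATX 8.3 nM, 1 μM FS-3, 30 μM fatty acid free BSA, Tris pH 8 buffer, 37 °C. Fluorescence ex 485/em 538 every 2 min; percent activity vs vehicle at 1 h after no-ATX background subtraction; mean of three wells.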

Autotaxin [15] = target: T1, Autotaxin; assay: Noncompetitive inhibition of human recombinant C-terminal FLAG-tagged autotaxin expressed in baculovirus-infected Sf9 cells assessed as FS-3 hydrolysis by Michaelis-Menten method
Autotaxin [16] = target: T1, Autotaxin; assay: Inhibition of human recombinant C-terminal FLAG-tagged autotaxin expressed in baculovirus-infected Sf9 cells using lysophosphatidylcholine as substrate assessed as choline release by Amplex red reagent assay
Summary of the method: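 LPC 16:0 100 μM with purified human ATX 8.3 nM and inhibitor 10 μM final, 30 μM fatty acid free BSA, 50 mM Tris/5 mM CaCl2 pH 7.4, 37 °C. Choline detected by choline oxidase 0.1 U/mL, HRP 1 U/mL, Amplex Red 10 μM; fluorescence ex 560/em 590 every 2 min, percent of vehicle at 1 h after no-ATX subtraction; mean ± SD of three wells.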

Autotaxin [17] = target: T1, Autotaxin; assay: Competitive inhibition of human recombinant C-terminal FLAG-tagged autotaxin expressed in baculovirus-infected Sf9 cells assessed as FS-3 hydrolysis by Michaelis-Menten method

SMILES: O=[As](O)(O)c1ccc(Cc2ccc([As](=O)(O)O)cc2)cc1
- inhibition (Autotaxin [1]): 98%

SMILES: Nc1c(/N=N/c2ccc(-c3ccc(/N=N/c4cc(S(=O)(=O)O)c5ccccc5c4N)cc3)cc2)cc(S(=O)(=O)O)c2ccccc12 [CONGO RED]
- inhibition (Autotaxin [2]): 82%
- residual activity (Autotaxin [3]): 77.3%
- residual activity (Autotaxin [4]): 91.2%
- residual activity (Autotaxin [5]): 5.29%
- inhibition [6]: 2%
- residual activity (Autotaxin [7]): 36.7%
- residual activity (Autotaxin [8]): 99.8%
- residual activity (Autotaxin [9]): 54.9%
- residual activity (Autotaxin [10]): 94.6%
- inhibition [11]: -3%
- residual activity (Autotaxin [12]): 99.9%
- residual activity (Autotaxin [13]): 14.6%
- IC50 (Autotaxin [14]): 1.31 µM
- Ki (Autotaxin [15]): 1.89 µM

SMILES: O=C(Nc1ccc(C(=O)Nc2cc(S(=O)(=O)O)cc3cccc(S(=O)(=O)O)c23)cc1)Nc1ccc(C(=O)Nc2cc(S(=O)(=O)O)cc3cccc(S(=O)(=O)O)c23)cc1
- inhibition (Autotaxin [2]): -5%
- inhibition (Autotaxin [16]): Active

SMILES: COc1c(C=O)c(O)cc2c1C(=O)c1ccccc1C2=O
- inhibition (Autotaxin [1]): 70%

SMILES: CC1=NN(c2ccc(/C=C/c3ccc(NC(=O)Nc4ccc(/C=C/c5ccc(N6N=C(C)C(/N=N/c7ccccc7C(=O)O)C6=O)cc5S(=O)(=O)O)c(S(=O)(=O)O)c4)cc3S(=O)(=O)O)c(S(=O)(=O)O)c2)C(=O)C1/N=N/c1ccccc1C(=O)O (stereo unspecified)
- inhibition (Autotaxin [2]): 13%
- inhibition (Autotaxin [16]): Active

SMILES: Cc1c(N)cc(S(=O)(=O)O)c(/N=N/c2ccc(-c3ccc(/N=N/c4c(S(=O)(=O)O)cc5cc(S(=O)(=O)O)c(/N=N/c6cccc([N+](=O)[O-])c6)c(N)c5c4O)cc3)cc2)c1N
- inhibition (Autotaxin [2]): 68%
- IC50 (Autotaxin [14]): 5.9 µM

SMILES: COc1cc(-c2ccc(/N=N/c3c(S(=O)(=O)O)cc4cc(S(=O)(=O)O)cc(N)c4c3O)c(OC)c2)ccc1/N=N/c1c(S(=O)(=O)O)cc2cc(S(=O)(=O)O)cc(N)c2c1O
- inhibition (Autotaxin [2]): 93%
- residual activity (Autotaxin [3]): 52.9%
- Ki (Autotaxin [17]): 0.271 µM
- residual activity (Autotaxin [4]): 72%
- residual activity (Autotaxin [5]): 2.68%
- inhibition [6]: -1%
- residual activity (Autotaxin [7]): 14.1%
- residual activity (Autotaxin [8]): 93.9%
- residual activity (Autotaxin [9]): 26%
- residual activity (Autotaxin [10]): 86.2%
- inhibition [11]: -3%
- residual activity (Autotaxin [12]): 97.5%
- residual activity (Autotaxin [13]): 6%
- IC50 (Autotaxin [14]): 0.372 µM

SMILES: COc1ccccc1/N=N/c1c(S(=O)(=O)O)cc2cc(NC(=O)Nc3ccc4c(O)c(/N=N/c5c(N)ccc6cc(S(=O)(=O)O)ccc56)c(S(=O)(=O)O)cc4c3)ccc2c1O
- inhibition (Autotaxin [2]): 84%
- IC50 (Autotaxin [14]): 11.6 µM

SMILES: COc1ccccc1/N=N/c1c(S(=O)(=O)O)cc2cc(NC(=O)Nc3ccc4c(O)c(/N=N/c5ccc(S(=O)(=O)O)cc5C)c(S(=O)(=O)O)cc4c3)ccc2c1O
- inhibition (Autotaxin [2]): 59%
- IC50 (Autotaxin [14]): 18.2 µM

SMILES: O=C(Nc1ccc2c(O)c(/N=N/c3ccccc3)c(S(=O)(=O)O)cc2c1)Nc1ccc2c(O)c(/N=N/c3ccc4cc(S(=O)(=O)O)ccc4c3)c(S(=O)(=O)O)cc2c1
- inhibition (Autotaxin [2]): 61%
- IC50 (Autotaxin [14]): 19.1 µM

SMILES: O=C(Nc1ccc(/C=C/c2ccc(NC(=O)c3cc(S(=O)(=O)O)c4cccnc4c3O)cc2S(=O)(=O)O)c(S(=O)(=O)O)c1)c1cc(S(=O)(=O)O)c2cccnc2c1O
- inhibition (Autotaxin [2]): 53%
- IC50 (Autotaxin [14]): 7.4 µM

SMILES: O=S(=O)(O)c1cc(O)c2ccc(Nc3ccc4c(O)cc(S(=O)(=O)O)cc4c3)cc2c1
- inhibition (Autotaxin [2]): 11%
- inhibition (Autotaxin [16]): Active

SMILES: Nc1ccc2cc(S(=O)(=O)O)c(/N=N/c3ccc(-c4ccc(/N=N/c5c(S(=O)(=O)O)cc6cc(S(=O)(=O)O)c(/N=N/c7cccc([N+](=O)[O-])c7)c(N)c6c5O)cc4)cc3)c(O)c2c1
- inhibition (Autotaxin [2]): 65%
- IC50 (Autotaxin [14]): 28.1 µM

SMILES: CCn1cc(C(=O)O)c(=O)c2cnc(N3CCN(C(=S)Nc4cc(Cl)cc(Cl)c4)CC3)nc21
- inhibition (Autotaxin [1]): 100%

SMILES: COc1cc(NC(=O)c2ccc(NC(=O)c3ccc(N)cc3)cc2)c(OC)cc1/N=N/c1cc(C)c(/N=N/c2cc(S(=O)(=O)O)c3cccc(S(=O)(=O)O)c3c2)cc1C
- inhibition (Autotaxin [2]): 53%
- IC50 (Autotaxin [14]): 7.6 µM

SMILES: Nc1ccc(C(=O)Nc2ccc(C(=O)Nc3ccc4c(O)cc(S(=O)(=O)O)cc4c3)cc2)cc1
- inhibition (Autotaxin [2]): 40%
- inhibition (Autotaxin [16]): Active

SMILES: O=C(Nc1cc(S(=O)(=O)O)cc2cc(S(=O)(=O)O)c(/N=N/c3cc(Nc4nc(O)nc(Nc5ccc(S(=O)(=O)O)cc5)n4)ccc3S(=O)(=O)O)c(O)c12)c1ccccc1
- inhibition (Autotaxin [2]): 76%
- IC50 (Autotaxin [14]): 7.3 µM

SMILES: O=S(=O)(O)c1ccc(-c2c3nc(c(-c4ccc(S(=O)(=O)O)cc4)c4ccc([nH]4)c(-c4ccc(S(=O)(=O)O)cc4)c4ccc([nH]4)c(-c4ccc(S(=O)(=O)O)cc4)c4nc2C=C4)C=C3)cc1 [TETRAPHENYLPORPHINE TETRASULFONIC ACID]
- inhibition (Autotaxin [2]): 61%
- IC50 (Autotaxin [14]; sf9): 7.8 µM

SMILES: Cc1cc(-c2ccc(/N=N/c3ccc4c(S(=O)(=O)O)cc(S(=O)(=O)O)c(N)c4c3O)c(C)c2)ccc1/N=N/c1ccc2c(S(=O)(=O)O)cc(S(=O)(=O)O)c(N)c2c1O [EVANS BLUE]
- inhibition (Autotaxin [2]): 64%
- residual activity (Autotaxin [3]): 60.9%
- Ki (Autotaxin [17]): 0.824 µM
- residual activity (Autotaxin [4]): 82.3%
- residual activity (Autotaxin [5]): 13.3%
- inhibition [6]: -2%
- residual activity (Autotaxin [7]): 35.8%
- residual activity (Autotaxin [8]): 96%
- residual activity (Autotaxin [9]): 47.9%
- residual activity (Autotaxin [10]): 89.6%
- inhibition [11]: -2%
- residual activity (Autotaxin [12]): 95.8%
- residual activity (Autotaxin [13]): 26.2%
- IC50 (Autotaxin [14]): 0.922 µM
